Laboratory results taken from ChEMBL document CHEMBL1155250, “Novel 1-aminoethyl-3-arylsulfonyl-1H-pyrrolo[2,3-b]pyridines are potent 5-HT(6) agonists” (Bioorg Med Chem, 2009).

Assays:
[1] = molecular target: T1, 5-hydroxytryptamine receptor 6 (Homo sapiens, UniProt P50406); experiment: Antagonist activity at human cloned 5HT6 receptor expressed in HeLa cells assessed as inhibition of adenylyl cyclase activity by RIA relative to serotonin; type: functional, cell-based
[2] = molecular target: T1, 5-hydroxytryptamine receptor 6; experiment: Antagonist activity at human cloned 5HT6 receptor expressed in HeLa cells assessed as inhibition of adenylyl cyclase activity by RIA; type: functional, cell-based
[3] = molecular target: T1, 5-hydroxytryptamine receptor 6; experiment: Agonist activity at human cloned 5HT6 receptor expressed in HeLa cells assessed as induction of adenylyl cyclase activity by RIA; type: functional, cell-based
Method in brief: (§1)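 Transfected HeLa cells expressing human 5-HT6 were washed with Krebs buffer and preincubated 5 min at 37 °C in Krebs with 500 µM IBMX. They were then stimulated 10 min at 37 °C with compound over 0.1–10000 nM. Agonist potency came from concentration–response curves, and percent efficacy was taken relative to a serotonin maximal response.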

[4] = molecular target: T1, 5-hydroxytryptamine receptor 6; experiment: Displacement of [3H]LSD from human cloned 5HT6 receptor expressed in HeLa cells; type: cell-based
Method in brief: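 Radioligand binding used human 5-HT6 receptor stably expressed in HeLa cells with [3H]LSD as the radioligand. Affinity is reported as Ki.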

[5] = molecular target: T1, 5-hydroxytryptamine receptor 6; experiment: Agonist activity at human cloned 5HT6 receptor expressed in HeLa cells assessed as induction of adenylyl cyclase activity by RIA relative to serotonin; type: functional, cell-based; method in brief: as §1
[6] = molecular target: 5-hydroxytryptamine receptor 1B (Homo sapiens) (UniProt P28222); experiment: Displacement of [3H]5-HT from human cloned 5HT1B receptor expressed in CHO cells at 1 uM; type: cell-based
Method in brief: (§2)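 Human 5-HT1B, 5-HT1D and 5-HT1F receptors were stably expressed in CHO cells and labelled with [3H]-5-HT. Results are given as percent inhibition at a single 1 µM concentration.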

[7] = species: Homo sapiens; experiment: Selectivity ratio of IC50 for human cloned dopamine D2 receptor to human cloned 5HT6 receptor
[8] = molecular target: 5-hydroxytryptamine receptor 2A (Homo sapiens, UniProt P28223); experiment: Displacement of [125I]DOI from human cloned 5HT2A receptor expressed in CHO cells; type: cell-based
Method in brief: (§3)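 Binding selectivity used stably expressed human receptors, 5-HT in CHO cells and dopamine in CHO-K1. Radioligands: [125I]DOI for 5-HT2A (agonist radioligand), [3H]-5-HT for 5-HT2C, [3H]LSD for 5-HT7, [3H]spiperone for D2, D3 and D4. Values are IC50 in nM.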

[9] = species: Homo sapiens; experiment: Selectivity ratio of IC50 for human cloned 5HT2A receptor to human cloned 5HT6 receptor
[10] = molecular target: D(2) dopamine receptor (Homo sapiens, UniProt P14416); experiment: Displacement of [3H]spiperone from human cloned dopamine D2 receptor expressed in CHO-K1 cells; type: cell-based; method in brief: as §3
[11] = molecular target: 5-hydroxytryptamine receptor 1D (Homo sapiens) (UniProt P28221); experiment: Displacement of [3H]5-HT from human cloned 5HT1D receptor expressed in CHO cells at 1 uM; type: cell-based; method in brief: as §2
[12] = molecular target: D(3) dopamine receptor (Homo sapiens, UniProt P35462); experiment: Displacement of [3H]spiperone from human cloned dopamine D3 receptor expressed in CHO-K1 cells; type: cell-based; method in brief: as §3
[13] = species: Homo sapiens; experiment: Selectivity ratio of IC50 for human cloned dopamine D3 receptor to human cloned 5HT6 receptor
[14] = molecular target: T2, 5-hydroxytryptamine receptor 2C (Homo sapiens, UniProt P28335); experiment: Displacement of [3H]5-HT from human cloned 5HT2C receptor expressed in CHO cells; type: cell-based; method in brief: as §3
T2 sequence (P28335 whole entry): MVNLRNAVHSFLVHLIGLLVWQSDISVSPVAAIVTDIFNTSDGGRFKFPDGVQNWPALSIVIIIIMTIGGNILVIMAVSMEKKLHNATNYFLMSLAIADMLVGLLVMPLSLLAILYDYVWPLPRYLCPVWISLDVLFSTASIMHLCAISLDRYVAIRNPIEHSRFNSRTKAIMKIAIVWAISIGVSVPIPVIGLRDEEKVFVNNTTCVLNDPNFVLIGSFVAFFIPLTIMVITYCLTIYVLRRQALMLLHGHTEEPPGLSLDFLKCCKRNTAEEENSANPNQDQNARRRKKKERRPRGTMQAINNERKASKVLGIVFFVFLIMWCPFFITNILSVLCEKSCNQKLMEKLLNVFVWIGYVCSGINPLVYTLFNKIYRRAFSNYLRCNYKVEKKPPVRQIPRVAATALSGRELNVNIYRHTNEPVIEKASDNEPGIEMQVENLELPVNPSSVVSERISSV

[15] = molecular target: T3, D(4) dopamine receptor (Homo sapiens, UniProt P21917); experiment: Displacement of [3H]spiperone from human cloned dopamine D4 receptor expressed in CHO-K1 cells; type: cell-based; method in brief: as §3
T3 sequence (P21917 whole entry): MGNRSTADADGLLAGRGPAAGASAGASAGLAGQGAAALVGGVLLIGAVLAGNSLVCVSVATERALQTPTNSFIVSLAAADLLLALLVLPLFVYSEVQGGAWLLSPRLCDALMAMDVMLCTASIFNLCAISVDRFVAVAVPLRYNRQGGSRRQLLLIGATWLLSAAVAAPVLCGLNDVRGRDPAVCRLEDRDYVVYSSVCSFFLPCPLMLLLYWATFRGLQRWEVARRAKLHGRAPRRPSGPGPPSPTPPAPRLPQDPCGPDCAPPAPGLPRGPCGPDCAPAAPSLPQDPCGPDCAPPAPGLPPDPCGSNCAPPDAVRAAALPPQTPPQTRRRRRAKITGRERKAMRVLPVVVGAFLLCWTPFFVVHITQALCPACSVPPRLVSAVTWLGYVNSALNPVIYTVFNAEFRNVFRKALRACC

[16] = species: Homo sapiens; experiment: Selectivity ratio of IC50 for human cloned 5HT1F receptor to human cloned 5HT6 receptor
[17] = species: Homo sapiens; experiment: Selectivity ratio of IC50 for human cloned 5HT1B receptor to human cloned 5HT6 receptor
[18] = molecular target: 5-hydroxytryptamine receptor 7 (Homo sapiens, UniProt P34969); experiment: Displacement of [3H]LSD from human cloned 5HT7 receptor expressed in CHO cells; type: cell-based; method in brief: as §3
[19] = molecular target: T4, 5-hydroxytryptamine receptor 1F (Homo sapiens) (UniProt P30939); experiment: Displacement of [3H]5-HT from human cloned 5HT1F receptor expressed in CHO cells at 1 uM; type: cell-based; method in brief: as §2
T4 sequence (whole entry): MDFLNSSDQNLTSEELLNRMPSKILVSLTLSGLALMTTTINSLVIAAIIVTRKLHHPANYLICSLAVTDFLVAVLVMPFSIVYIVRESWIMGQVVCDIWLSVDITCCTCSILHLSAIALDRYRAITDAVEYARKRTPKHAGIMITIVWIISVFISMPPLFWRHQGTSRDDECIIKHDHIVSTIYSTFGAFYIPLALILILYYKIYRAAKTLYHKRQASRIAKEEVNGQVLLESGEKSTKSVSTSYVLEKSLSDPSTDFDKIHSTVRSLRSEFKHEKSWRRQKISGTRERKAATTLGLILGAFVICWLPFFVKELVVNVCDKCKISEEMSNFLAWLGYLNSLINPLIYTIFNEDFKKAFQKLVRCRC

[20] = species: Homo sapiens; experiment: Selectivity ratio of IC50 for human cloned 5HT1D receptor to human cloned 5HT6 receptor
[21] = species: Homo sapiens; experiment: Selectivity ratio of IC50 for human cloned 5HT2C receptor to human cloned 5HT6 receptor
[22] = species: Homo sapiens; experiment: Selectivity ratio of IC50 for human cloned 5HT7 receptor to human cloned 5HT6 receptor
[23] = species: Homo sapiens; experiment: Selectivity ratio of IC50 for human cloned dopamine D4 receptor to human cloned 5HT6 receptor

T1 sequence (P50406 whole entry): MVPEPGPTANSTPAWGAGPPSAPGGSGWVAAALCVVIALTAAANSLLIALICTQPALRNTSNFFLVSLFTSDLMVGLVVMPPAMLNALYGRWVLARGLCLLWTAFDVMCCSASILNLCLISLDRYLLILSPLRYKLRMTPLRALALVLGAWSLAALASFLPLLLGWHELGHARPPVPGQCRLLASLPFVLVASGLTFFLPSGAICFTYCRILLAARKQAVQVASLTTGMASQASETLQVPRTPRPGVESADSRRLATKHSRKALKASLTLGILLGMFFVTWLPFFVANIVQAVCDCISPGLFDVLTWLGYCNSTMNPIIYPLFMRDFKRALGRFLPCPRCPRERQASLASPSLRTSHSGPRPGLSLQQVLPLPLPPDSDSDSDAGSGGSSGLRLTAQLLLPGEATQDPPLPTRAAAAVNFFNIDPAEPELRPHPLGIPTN
5-hydroxytryptamine receptor 2A, sequence (P28223 whole entry): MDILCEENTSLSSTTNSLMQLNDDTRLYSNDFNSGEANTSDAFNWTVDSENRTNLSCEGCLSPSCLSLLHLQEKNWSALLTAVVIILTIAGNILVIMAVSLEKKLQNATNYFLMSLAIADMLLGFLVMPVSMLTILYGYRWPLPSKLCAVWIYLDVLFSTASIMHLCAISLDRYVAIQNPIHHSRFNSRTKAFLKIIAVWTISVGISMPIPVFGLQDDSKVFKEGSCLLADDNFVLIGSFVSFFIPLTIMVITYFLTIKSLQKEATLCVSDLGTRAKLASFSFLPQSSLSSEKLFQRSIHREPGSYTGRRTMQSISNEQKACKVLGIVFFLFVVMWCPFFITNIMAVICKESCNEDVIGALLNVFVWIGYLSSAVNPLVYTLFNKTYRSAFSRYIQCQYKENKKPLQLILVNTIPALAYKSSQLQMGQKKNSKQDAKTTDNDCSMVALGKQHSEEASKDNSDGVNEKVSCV
D(3) dopamine receptor, sequence (P35462 whole entry): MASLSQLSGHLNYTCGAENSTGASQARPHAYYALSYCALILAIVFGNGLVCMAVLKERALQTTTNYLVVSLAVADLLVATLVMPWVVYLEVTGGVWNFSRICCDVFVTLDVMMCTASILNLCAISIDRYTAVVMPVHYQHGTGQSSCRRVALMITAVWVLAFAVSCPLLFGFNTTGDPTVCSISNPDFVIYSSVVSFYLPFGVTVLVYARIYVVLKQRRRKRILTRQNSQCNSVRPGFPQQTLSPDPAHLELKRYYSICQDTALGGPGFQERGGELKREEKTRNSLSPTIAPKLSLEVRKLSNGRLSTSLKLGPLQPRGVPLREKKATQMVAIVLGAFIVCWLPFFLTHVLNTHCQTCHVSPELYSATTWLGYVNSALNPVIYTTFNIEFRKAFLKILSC
D(2) dopamine receptor, sequence (P14416 whole entry): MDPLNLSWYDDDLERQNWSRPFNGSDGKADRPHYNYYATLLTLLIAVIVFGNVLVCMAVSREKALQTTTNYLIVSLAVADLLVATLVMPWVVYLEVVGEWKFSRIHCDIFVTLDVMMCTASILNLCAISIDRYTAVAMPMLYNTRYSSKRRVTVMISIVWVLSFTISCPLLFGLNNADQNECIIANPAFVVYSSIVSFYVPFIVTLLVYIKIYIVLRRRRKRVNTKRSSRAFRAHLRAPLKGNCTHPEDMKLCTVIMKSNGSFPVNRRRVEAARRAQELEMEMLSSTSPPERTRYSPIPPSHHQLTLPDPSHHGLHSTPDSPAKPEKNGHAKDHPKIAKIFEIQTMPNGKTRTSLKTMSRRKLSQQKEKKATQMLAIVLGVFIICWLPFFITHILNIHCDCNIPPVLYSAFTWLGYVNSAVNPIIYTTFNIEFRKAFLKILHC
5-hydroxytryptamine receptor 7, sequence (P34969 whole entry): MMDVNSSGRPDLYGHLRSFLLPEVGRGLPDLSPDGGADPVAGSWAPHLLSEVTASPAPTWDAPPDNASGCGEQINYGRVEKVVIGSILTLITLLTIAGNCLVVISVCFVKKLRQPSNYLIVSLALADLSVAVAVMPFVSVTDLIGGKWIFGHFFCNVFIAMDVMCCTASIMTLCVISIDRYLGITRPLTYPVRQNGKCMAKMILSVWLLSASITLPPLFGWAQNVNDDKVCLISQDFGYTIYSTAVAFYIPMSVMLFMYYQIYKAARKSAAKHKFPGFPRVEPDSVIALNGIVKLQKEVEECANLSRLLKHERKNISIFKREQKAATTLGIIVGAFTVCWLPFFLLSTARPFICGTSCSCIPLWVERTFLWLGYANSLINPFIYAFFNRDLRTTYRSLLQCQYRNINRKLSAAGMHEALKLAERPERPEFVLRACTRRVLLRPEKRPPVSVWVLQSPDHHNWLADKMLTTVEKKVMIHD
5-hydroxytryptamine receptor 1B (Homo sapiens), sequence (P28222 whole entry): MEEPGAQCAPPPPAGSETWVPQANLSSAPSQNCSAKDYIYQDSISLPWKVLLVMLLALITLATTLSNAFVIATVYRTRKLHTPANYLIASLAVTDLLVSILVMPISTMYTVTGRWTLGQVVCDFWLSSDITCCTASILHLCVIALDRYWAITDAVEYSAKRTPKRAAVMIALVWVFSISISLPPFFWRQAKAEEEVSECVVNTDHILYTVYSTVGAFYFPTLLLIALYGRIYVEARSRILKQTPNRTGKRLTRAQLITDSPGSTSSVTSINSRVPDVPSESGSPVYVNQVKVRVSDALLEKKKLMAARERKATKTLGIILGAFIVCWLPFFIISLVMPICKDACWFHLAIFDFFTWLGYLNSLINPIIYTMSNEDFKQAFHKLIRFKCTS
5-hydroxytryptamine receptor 1D (Homo sapiens), sequence (P28221 whole entry): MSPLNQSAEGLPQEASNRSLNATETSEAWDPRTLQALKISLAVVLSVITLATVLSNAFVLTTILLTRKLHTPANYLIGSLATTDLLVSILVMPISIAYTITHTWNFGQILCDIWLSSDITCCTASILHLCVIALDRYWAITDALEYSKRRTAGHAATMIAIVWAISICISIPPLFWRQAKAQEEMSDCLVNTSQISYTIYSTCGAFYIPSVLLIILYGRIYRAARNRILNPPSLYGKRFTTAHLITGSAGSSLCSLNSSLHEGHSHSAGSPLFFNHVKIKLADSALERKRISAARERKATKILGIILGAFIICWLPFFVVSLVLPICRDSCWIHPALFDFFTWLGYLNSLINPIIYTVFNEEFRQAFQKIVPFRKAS

CNCCn1cc(S(=O)(=O)c2cccc(Cl)c2)c2cccnc21
Imax [1]: 100%
IC50 [2]: 8.3 nM

NCCn1cc(S(=O)(=O)c2cccc(F)c2)c2cccnc21
EC50 [3]: 24 nM
Ki [4]: 4.7 nM
Emax [5]: 100%

CN(C)CCn1cc(S(=O)(=O)c2ccc(Cl)s2)c2cccnc21
EC50 [3]: 32 nM
Ki [4]: 3.3 nM
Emax [5]: 93%

NCCn1cc(S(=O)(=O)c2cccc(C(F)(F)F)c2)c2cccnc21
EC50 [3]: 110 nM
Ki [4]: 2.1 nM
Emax [5]: 83%

CN(C)CCn1cc(S(=O)(=O)c2c(Cl)cccc2Cl)c2cccnc21
EC50 [3]: 31 nM
Emax [5]: 66%

NCCn1cc(S(=O)(=O)c2ccccc2)c2ccccc21
EC50 [3]: 178 nM
Emax [5]: 67%

CN(C)CCn1cc(S(=O)(=O)c2ccccc2)c2ccccc21
EC50 [3]: 366 nM
Emax [5]: 63%

CNCCn1cc(S(=O)(=O)c2c(Cl)nc3sccn23)c2cccnc21
Imax [1]: 89%
Ki [4]: 0.9 nM
IC50 [2]: 5.4 nM

CN(C)CCn1cc(S(=O)(=O)c2cccs2)c2cccnc21
EC50 [3]: 154 nM
Emax [5]: 74%

Cc1c(S(=O)(=O)c2ccccc2)c2cccnc2n1CCN(C)C
EC50 [3]: 47 nM
Ki [4]: 4.7 nM
Emax [5]: 100%

CN(C)CCn1cc(S(=O)(=O)c2cc(Cl)ccc2Cl)c2cccnc21
Imax [1]: 97%
Ki [4]: 11.7 nM
IC50 [2]: 15 nM

CN(C)CCn1cc(S(=O)(=O)c2cc(Cl)cc(Cl)c2)c2cccnc21
EC50 [3]: 28 nM
Ki [4]: 4.3 nM
Emax [5]: 80%

CNCCn1cc(S(=O)(=O)c2cccc(F)c2)c2cccnc21
Imax [1]: 93%
IC50 [2]: 6.2 nM

CN(C)CCn1cc(S(=O)(=O)c2ccccc2)c2cccnc21
EC50 [3]: 25 nM
Emax [5]: 94%

NCCn1cc(S(=O)(=O)c2cccc3ccccc23)c2cccnc21
EC50 [3]: 63 nM
Ki [4]: 1.6 nM
Emax [5]: 65%

CN(C)CCn1cc(S(=O)(=O)c2ccc(F)cc2)c2cccnc21
EC50 [3]: 30 nM
Ki [4]: 45 nM
Emax [5]: 84%

CN(C)CCn1cc(S(=O)(=O)c2cccc(Cl)c2)c2cccnc21
inhibition [6]: 46%
Ratio IC50 [7]: > 50
IC50 [8]: 131 nM
Ratio IC50 [9]: > 50
IC50 [10]: > 5000 nM
inhibition [11]: 10%
IC50 [12]: > 5000 nM
Ratio IC50 [13]: > 50
IC50 [14]: 477 nM
IC50 [15]: > 5000 nM
Ratio IC50 [16]: > 50
EC50 [3]: 15 nM
Ratio IC50 [17]: > 50
IC50 [18]: 1220 nM
Ki [4]: 2.3 nM
inhibition [19]: 29%
Ratio IC50 [20]: > 50
Emax [5]: 86%
Ratio IC50 [21]: > 50
Ratio IC50 [22]: > 50
Ratio IC50 [23]: > 50

Cc1c(S(=O)(=O)c2ccccc2)c2cccnc2n1CCN
EC50 [3]: 20 nM
Ki [4]: 4.2 nM
Emax [5]: 85%

CN(C)CCn1cc(S(=O)(=O)c2cccc3ccccc23)c2cccnc21
inhibition [6]: 40%
Ratio IC50 [7]: > 50
IC50 [8]: 938 nM
Ratio IC50 [9]: > 50
IC50 [10]: > 5000 nM
inhibition [11]: 0%
IC50 [12]: 1560 nM
Ratio IC50 [13]: > 50
IC50 [14]: 1140 nM
IC50 [15]: > 5000 nM
Ratio IC50 [16]: > 50
EC50 [3]: 51 nM
Ratio IC50 [17]: > 50
IC50 [18]: 511 nM
inhibition [19]: 10%
Ratio IC50 [20]: > 50
Emax [5]: 63%
Ratio IC50 [21]: > 50
Ratio IC50 [22]: > 50
Ratio IC50 [23]: > 50

CN(C)CCn1cc(S(=O)(=O)c2c(Cl)nc3sccn23)c2cccnc21
EC50 [3]: 120 nM
Ki [4]: 0.9 nM
Emax [5]: 71%

NCCn1cc(S(=O)(=O)c2cccc(Cl)c2)c2cccnc21
IC50 [8]: 11 nM
IC50 [10]: > 5000 nM
IC50 [12]: > 5000 nM
IC50 [14]: 44 nM
IC50 [15]: > 5000 nM
EC50 [3]: 18 nM
IC50 [18]: 1360 nM
Ki [4]: 2 nM
Emax [5]: 94%

NCCn1cc(S(=O)(=O)c2ccccc2C(F)(F)F)c2cccnc21
EC50 [3]: 85 nM
Ki [4]: 2.1 nM
Emax [5]: 97%

NCCn1cc(S(=O)(=O)c2ccc(F)cc2)c2cccnc21
EC50 [3]: 166 nM
Emax [5]: 100%

NCCn1cc(S(=O)(=O)c2cc(Cl)cc(Cl)c2)c2cccnc21
EC50 [3]: 35 nM
Ki [4]: 2.9 nM
Emax [5]: 65%
